The record followed here is ChEMBL document CHEMBL1127317 (J Med Chem, 1994).

Format in all cases: ADME
Data set [1] in a line: The observed pseudo-first-order rate constants of compound for cyclization reaction at pH 2.4. An outline of the steps:
(§1)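 Amines generated from the 2-nitroaryl amides, incubated at 37 °C in aqueous buffer of ionic strength 0.01 M. Cyclization followed at the same time by UV/vis spectrophotometry in thermostated stoppered cuvettes and by C-18 reverse-phase HPLC (MeOH/10 mM phosphate pH 7 mobile phase). Runs lasted 4 h at first, extended to about 4 half-lives when product formed. Pseudo-first-order k_obs was taken from first-order loss of amine peak area.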

Data set [2] in a line: The half-life for cyclization reaction at pH 2.4. An outline of the steps:
as §1

Data set [3] is described as follows: The observed pseudo-first-order rate constant of compound for cyclization reaction at pH 2.4. The procedure, abridged: as §1
The nature of data set [4]: The half-life for cyclization reaction at pH 6.8. The procedure, abridged:
as §1

The nature of data set [5]: The observed pseudo-first-order rate constant of compound for cyclization reaction at pH 6.8. An outline of the steps: as §1

In data set [1], `COc1ccc(NC(=O)c2cccc3cccc(N)c23)cc1` registered a K obs of 0.11 min⁻¹. The compound also returned a half-life in data set [2] of 6.3 min.
In the case of `COc1ccc(NC(=O)Cc2ccccc2N)cc1`, the K obs in data set [3] is 0.0026 min⁻¹. The compound also had a half-life in data set [2] of 260 min.
For the compound `CC(=O)c1ccc(NC(=O)C(C)(C)c2ccccc2N)cc1`, the K obs in data set [3] was 21 min⁻¹; in data set [5] it was 0.02 min⁻¹. This compound also displayed a T1/2 in data set [2] of 0.033 min. For the same compound, the half-life in data set [4] worked out at 35 min.
Turning to `COc1ccc(NC(=O)C(C)(C)c2ncccc2N)cc1`, the K obs was 0.078 min⁻¹ in data set [3] and 0.0013 min⁻¹ in data set [5]. Also, the figures for the half-life in data set [2] and in data set [4] were 8.9 min and 530 min, respectively.
Turning to `COc1ccc(NC(=O)C(C)(C)c2ccccc2N)cc1`, the K obs in data set [3] is 10 min⁻¹; in data set [5], 0.0096 min⁻¹. Also, the T1/2 in data set [2] was 0.07 min. The half-life in data set [4] worked out at 72 min.
With `CCC(CC)(C(=O)Nc1ccc(OC)cc1)c1ccccc1N`, the figures for the K obs in data set [3] and in data set [5] were 1.64 min⁻¹ and 0.028 min⁻¹, respectively. Moreover, the values for the half-life in data set [2] and in data set [4] were 0.43 min and 250 min, respectively.
As to `COc1ccc(NC(=O)CS(=O)(=O)c2c(C)cccc2N)cc1`, the K obs in data set [3] is 0.0004 min⁻¹. In addition, the half-life in data set [2] is 1700 min.
In data set [3], `COc1ccc(NC(=O)c2c(C)nn(-c3ccccc3)c2-c2ccccc2N)cc1` came in with a K obs of 0.019 min⁻¹. In data set [2], this compound had a half-life of 36 min.
As for `Nc1ccccc1CCC(=O)Nc1cnc2ccccc2c1`, in data set [3], the K obs came to 0.022 min⁻¹. The compound further gave a half-life in data set [2] of 32 min.
In data set [1], `Nc1ccccc1CC(=O)Nc1cnc2ccccc2c1` showed a K obs of 0.008 min⁻¹. The same compound returned a half-life in data set [2] of 87 min.
`COc1ccc(NC(=O)[C@@H]2CCCN2C(=O)c2ccccc2N)cc1`: in data set [3], the K obs was 0.0094 min⁻¹. The compound also returned a half-life in data set [2] of 74 min.
As to `COc1ccc(NC(=O)Cn2ncc3cccc(N)c32)cc1`, the K obs in data set [3] came to 0.0084 min⁻¹. Further, the half-life in data set [2] amounted to 83 min.
Regarding `COc1ccc(NC(=O)CCc2ccccc2N)cc1`, the K obs in data set [3] was found to be 0.012 min⁻¹. Besides, the half-life in data set [2] was determined as 58 min.
Turning to `COc1ccc(NC(=O)C(C)(C)c2cc(C(=O)NCCN(C)C)ccc2N)cc1`, the values for the K obs in data set [3] and in data set [5] were 2.58 min⁻¹ and 0.0009 min⁻¹, respectively. In addition, the half-life in data set [2] was determined as 0.27 min; in data set [4] it was 770 min.
Turning to `CC(C)(C(=O)Nc1ccccc1)c1ccccc1N`, the values for the K obs in data set [3] and in data set [5] were 21 min⁻¹ and 0.02 min⁻¹, respectively. In addition, in data set [2], the T1/2 came to 0.033 min. Moreover, the half-life in data set [4] worked out at 35 min.
For `COc1ccc(N(C)C(=O)C(C)(C)c2ccccc2N)cc1`, the K obs in data set [3] worked out at 2.5 min⁻¹; in data set [5] it was 0.0009 min⁻¹. The half-life came to 0.28 min in data set [2] and 800 min in data set [4].
Consider `CN(C)c1ccc(NC(=O)C(C)(C)c2ccccc2N)cc1`, for which, in data set [4], the half-life came to 71 min. In data set [5], this compound gave a K obs of 0.0097 min⁻¹.
In data set [3], `COc1ccc(NC(=O)C(C)c2ccccc2N)cc1` (stereo not given) came in with a K obs of 0.043 min⁻¹. The compound further registered a half-life in data set [2] of 16 min.
